Assay results of several laboratories.
Each line is one published result; the experiments were not run side by side.
Target: Dual specificity tyrosine-phosphorylation-regulated kinase 2 (DYRK2, Homo sapiens, UniProt Q92630)
Read-out: enzyme activity
Mode: inhibitor
Sequence (Q92630 1-601, as in one of the studies): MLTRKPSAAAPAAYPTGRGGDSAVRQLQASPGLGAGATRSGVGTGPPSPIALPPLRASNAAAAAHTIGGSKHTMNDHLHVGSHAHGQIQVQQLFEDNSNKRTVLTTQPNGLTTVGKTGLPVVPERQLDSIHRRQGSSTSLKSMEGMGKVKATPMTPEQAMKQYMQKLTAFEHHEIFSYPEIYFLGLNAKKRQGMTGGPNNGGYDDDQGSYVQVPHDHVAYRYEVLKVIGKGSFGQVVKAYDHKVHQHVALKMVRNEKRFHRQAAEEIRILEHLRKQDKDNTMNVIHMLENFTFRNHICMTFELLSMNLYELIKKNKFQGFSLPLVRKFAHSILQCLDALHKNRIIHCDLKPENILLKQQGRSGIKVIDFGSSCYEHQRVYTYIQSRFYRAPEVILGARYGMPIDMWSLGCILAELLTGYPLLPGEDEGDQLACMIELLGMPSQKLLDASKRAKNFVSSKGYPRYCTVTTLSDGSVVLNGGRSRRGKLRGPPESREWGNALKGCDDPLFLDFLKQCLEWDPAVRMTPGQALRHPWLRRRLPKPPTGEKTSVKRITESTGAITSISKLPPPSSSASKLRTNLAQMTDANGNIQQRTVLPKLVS

With O=C(O)c1ccc2c(c1)nc(Nc1ccc3ccccc3c1)c1ccncc12 the remaining activity was 18% (radiometric; 1 µM).
CCN(CC)c1ccc(C2=NNC(=O)CC2C)cc1[N+](=O)[O-] (stereo not drawn) has a remaining activity of 100% (10 µM).
For Cc1sc(C(=O)NC2COC2)cc1-n1cc(NC(=O)Nc2c(F)cccc2Cl)cn1, the remaining activity was 96.3% (10 µM).
With Cc1cnc(NC2CCOCC2)nc1-n1cnc(C(=O)NC(CN)c2cc(F)cc(Cl)c2)c1 (stereo not drawn) the remaining activity was 30% (radiometric; 1 µM).
The remaining activity of CC(C)(O)[C@H]1CC[C@H](Nc2ccc3ncc(-c4cccc(C(F)(F)F)c4)n3n2)CC1 is reported as 59.7% (1 µM).
For Nc1nc(Nc2ccccc2)sc1C(=O)c1c(F)cccc1F, the remaining activity was 79% (10 µM).
O=C(O)c1ccc2c(c1)nc(NCCc1cccc(F)c1)c1ccncc12 gave a remaining activity of 17% (radiometric; 1 µM).
COc1cc(Nc2cnc(C#N)c(O[C@H](C)CN(C)C)n2)ncc1-c1cnn(C)c1 has a remaining activity of 100% (radiometric; 1 µM).
FC(F)c1nc2ccccc2n1-c1nc(N2CCOCC2)nc(N2CCOCC2)n1 has a remaining activity of 93% (10 µM).
With N#Cc1cccc(Nc2nc3cc(C(=O)O)ccc3c3cnccc23)c1 the remaining activity was 11% (radiometric; 1 µM).
The remaining activity of Oc1cccc(-c2nc(N3CCOCC3)c3oc4ncccc4c3n2)c1 is reported as 83% (10 µM).
For Cc1ccc(C(=O)Nc2ccc(CN3CCN(C)CC3)c(C(F)(F)F)c2)cc1C#Cc1cnc2cccnn12, the remaining activity was 80% (23.5 nM).
